# Assay results published in ChEMBL document CHEMBL4304819, “Natural product pectolinarigenin exhibits potent anti-metastatic activity in colorectal carcinoma cells in vitro and in vivo” (2019).
# Active and inactive are the calls of the source. The calls are words filed in the database; no cut-off is given here.
# Assays:
# [1] = tested on: CT26; test: Inhibition of colony formation in mouse CT26 cells assessed as reduction in number of colonies up to 40 uM incubated for 24 hrs supplemented with fresh medium containing compound every 3 days for 12 days by crystal violet staining-based microscopic analysis; assay type: functional, cell-based
# Outline: (§1)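 400–800 cells per well seeded in 6-well plates; after 24 h, PEC (0–40 μM) added. Medium with or without compound replaced every three days for 12 days. Colonies washed in cold PBS, fixed in methanol, stained 15 min with 0.5% crystal violet and counted under a microscope. Mean ± SD of three experiments.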
# [2] = tested on: CT26; test: Inhibition of colony formation in mouse CT26 cells assessed as reduction in size of colonies up to 40 uM incubated for 24 hrs supplemented with fresh medium containing compound every 3 days for 12 days by crystal violet staining-based microscopic analysis; assay type: functional, cell-based; outline: as §1
# [3] = tested on: HCT-116; test: Induction of apoptosis in human HCT116 cells assessed as appearance of condensed nuclei up to 40 uM after 48 hrs by Hoechst 33258 staining-based fluorescent microscopic analysis; assay type: functional, cell-based
# Outline: (§2)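 Cells (1–2 × 10^5 per well) plated on 18-mm coverslips in six-well plates for 24 h, treated at various concentrations for 48 h, washed with cold PBS, fixed 15 min in 4% paraformaldehyde, stained with Hoechst 33258 (5 μg/ml); condensed/fragmented nuclei scored by fluorescence microscopy (10×); stained positive cells, mean ± SD of three experiments.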
# [4] = tested on: CT26; test: Induction of apoptosis in mouse CT26 cells assessed as appearance of condensed nuclei up to 40 uM after 48 hrs by Hoechst 33258 staining-based fluorescent microscopic analysis; assay type: functional, cell-based; outline: as §2
# [5] = tested on: CT26; test: Induction of apoptosis in mouse CT26 cells assessed as viable cells at 20 uM after 48 hrs by Annexin V-FITC/propidium iodide staining-based flow cytometric analysis (reference value: 88.9 %); assay type: functional; conditions: CT26, 48 h, read-out: Activity
# Outline: (§3)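 CT26 cells seeded at 1–2 × 10^5 per well in six-well plates for 24 h, then exposed to PEC (0–40 μM) for 24 or 48 h. Cells harvested, washed twice in cold PBS, stained with Annexin V-FITC/PI and read by flow cytometry. Early apoptotic = Annexin V+ only; late apoptotic = Annexin V+/PI+. Mean ± SD of three experiments.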
# [6] = tested on: CT26; test: Induction of apoptosis in mouse CT26 cells assessed as early apoptotic cells at 20 uM after 48 hrs by Annexin V-FITC/propidium iodide staining-based flow cytometric analysis (reference value: 2.84 %); assay type: functional; outline: as §3
# [7] = tested on: CT26; test: Induction of apoptosis in mouse CT26 cells assessed as necrotic cells at 20 uM after 48 hrs by Annexin V-FITC/propidium iodide staining-based flow cytometric analysis (reference value: 1.80 %); assay type: functional; outline: as §3
# [8] = tested on: CT26; test: Induction of apoptosis in mouse CT26 cells assessed as necrotic cells at 40 uM after 48 hrs by Annexin V-FITC/propidium iodide staining-based flow cytometric analysis (reference value: 1.80 %); assay type: functional; outline: as §3
# [9] = tested on: HCT-116; test: Induction of apoptosis in human HCT116 cells assessed as viable cells at 20 uM after 48 hrs by Annexin V-FITC/propidium iodide staining-based flow cytometric analysis (reference value: 86.7 %); assay type: functional; conditions: HCT-116, 48 h, read-out: Activity
# Outline: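 Cells (1–2 × 10^5 per well) seeded in six-well plates 24 h, treated at 0–40 μM for 24 h or 48 h, harvested, washed twice in cold PBS, stained with Annexin V-FITC/PI and analysed by flow cytometry; early (Annexin V only) and late (Annexin V and PI) apoptotic fractions quantified; three experiments.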
# [10] = tested on: HCT-116; test: Induction of apoptosis in human HCT116 cells assessed as decrease in pro-caspase-3 expression up to 40 uM after 48 hrs by Western blot analysis; assay type: functional, cell-based
# Outline: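 Cells treated 48 h at 0, 10, 20 and 40 μM, washed in cold PBS, lysed in RIPA; protein equalized by Lowry assay, resolved by SDS-PAGE, transferred to PVDF, blocked 1 h at 37 °C, primary antibody overnight at 4 °C, secondary 1 h, ECL detection, densitometry. β-actin loading control.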
# [11] = tested on: HCT-116; test: Antimigratory activity against human HCT116 cells assessed as inhibition of cell migration after 48 hrs by crystal violet staining based Boyden-chamber cell migration assay; assay type: functional
# Outline: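 Boyden chamber, 8 μm pores: 1 × 10^5 cells in serum-free medium above, 10% FBS medium below, compound at various concentrations in both chambers; migration 48 h. Non-migrated cells swabbed off; migrated cells fixed in methanol, stained 0.5% crystal violet 20 min, counted in six random fields under light microscope; expressed as % inhibition versus untreated.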
# [12] = tested on: CT26; test: Antiinvasive activity against mouse CT26 cells after 48 hrs by crystal violet staining based light microscopic analysis; assay type: functional, cell-based
# Outline: (§4)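 Transwell membrane upper surface coated with Matrigel diluted 1:5 in serum-free medium. 5 × 10^4 cells in serum-free medium in upper part, 10% FBS medium below, treated with various concentrations for 48 h. Non-invading cells removed; underside cells fixed in methanol, stained with 0.5% crystal violet, counted by light microscopy; expressed as % inhibition versus untreated.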
# [13] = tested on: HCT-116; test: Antiinvasive activity against human HCT116 cells after 48 hrs by crystal violet staining based light microscopic analysis; assay type: functional, cell-based; outline: as §4
# [14] = tested on: CT26; test: Antimetastatic activity against mouse CT26 cells allografted in Balb/c mouse assessed as reduction in weight of tumour nodules weight at 50 mg/kg, ip administered daily for 14 days starting from 6 days post implantation; assay type: functional, organism-based
# Outline: (§5)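 Female BALB/c mice (6–8 weeks) injected ip with 5 × 10^5 CT26 cells; from day 6, randomized (eight per group) to ip vehicle, 25 or 50 mg/kg once daily for 14 days. Abdominal circumference and body weight every 3 days; abdominal nodules counted by eye and weighed; spleens assessed; paraffin tumour sections immunostained (Ki-67, MMP-9, p-Stat3) with DAB detection.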
# [15] = tested on: CT26; test: Antimetastatic activity against ip dosed mouse CT26 cells allografted in Balb/c mouse assessed as reduction in number of tumour nodules administered daily for 14 days starting from 6 days post implantation; assay type: functional, organism-based; outline: as §5
# [16] = tested on: CT26; test: Antimetastatic activity against mouse CT26 cells allografted in Balb/c mouse assessed as reduction in abdominal circumference at 25 to 50 mg/kg, ip administered daily for 14 days starting from 6 days post implantation; assay type: functional, organism-based; outline: as §5
# [17] = tested on: CT26; test: Antimetastatic activity against mouse CT26 cells allografted in Balb/c mouse assessed as inhibition of MMP -9 protein expression in tumour tissue at 25 to 50 mg/kg, ip administered daily for 14 days starting from 6 days post implantation by immunohistochemical analysis; assay type: functional, organism-based; outline: as §5
# [18] = biological target: Signal transducer and activator of transcription 3 (Mus musculus) (UniProt P42227); test: Antitumor activity against mouse CT26 cells allografted in Balb/c mouse assessed as inhibition of STAT3 phosphorylation in tumour tissue at 25 to 50 mg/kg, ip administered daily for 14 days starting from 6 days post implantation by immunohistochemical analysis; assay type: organism-based; outline: as §5
# Signal transducer and activator of transcription 3 (Mus musculus), sequence (P42227 whole entry): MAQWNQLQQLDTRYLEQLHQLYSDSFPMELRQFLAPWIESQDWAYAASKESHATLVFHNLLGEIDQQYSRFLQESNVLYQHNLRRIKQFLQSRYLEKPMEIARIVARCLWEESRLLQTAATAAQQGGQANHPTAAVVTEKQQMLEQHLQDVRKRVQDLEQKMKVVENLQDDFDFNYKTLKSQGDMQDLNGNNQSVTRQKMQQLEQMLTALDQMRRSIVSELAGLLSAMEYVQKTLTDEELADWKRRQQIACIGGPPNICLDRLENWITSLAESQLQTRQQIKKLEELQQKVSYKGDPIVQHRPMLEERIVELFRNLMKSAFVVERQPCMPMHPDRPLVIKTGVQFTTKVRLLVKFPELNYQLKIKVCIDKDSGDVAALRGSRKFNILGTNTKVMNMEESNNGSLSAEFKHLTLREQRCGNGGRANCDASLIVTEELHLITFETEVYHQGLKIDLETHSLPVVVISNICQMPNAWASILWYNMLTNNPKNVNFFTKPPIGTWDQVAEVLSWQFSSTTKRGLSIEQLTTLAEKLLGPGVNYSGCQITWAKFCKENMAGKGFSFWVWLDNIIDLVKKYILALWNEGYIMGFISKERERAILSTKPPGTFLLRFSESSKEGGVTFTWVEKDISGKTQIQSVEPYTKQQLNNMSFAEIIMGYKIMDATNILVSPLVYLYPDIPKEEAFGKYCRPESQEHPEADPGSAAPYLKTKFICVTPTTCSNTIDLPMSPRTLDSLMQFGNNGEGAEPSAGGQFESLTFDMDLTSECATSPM
# [19] = tested on: CT26; test: (§6) Antimetastatic activity against mouse CT26 cells allografted in Balb/c mouse assessed as decrease in CD11b-positive/Gr1-positive myeloid cells level in peripheral blood at 25 mg/kg, ip administered daily for 14 days starting from 6 days post implantation by flow cytometric analysis (reference value: 33.2 %); assay type: functional; parameters: scale not given: the % may be the effect or the level left
# [20] = tested on: CT26; test: as §6, with “50” for “25”, “implantation” for “implantation by”; assay type: functional; parameters: scale not given: the % may be the effect or the level left
# [21] = tested on: CT26; test: Antimetastatic activity against mouse CT26 cells allografted in Balb/c mouse assessed as increase in infiltration of CD8+ T cells in blood at 25 mg/kg, ip administered daily for 14 days starting from 6 days post implantation flow cytometric analysis (reference value: 1.35 %); assay type: functional
structure (smiles),measurement,setting,value
COc1ccc(-c2cc(=O)c3c(O)c(OC)c(O)cc3o2)cc1 [PECTOLINARIGENIN],inhibition,[1],Active
same,inhibition,[2],Active
same,Activity,[3],Active
same,Activity,[4],Active
same,viability at 20 µM,[5],77.5%
same,Activity,[6],8.14%
same,Activity,[7],1.94%
same,Activity,[8],3.09%
same,viability at 20 µM,[9],79.2%
same,Activity,[10],Active
same,inhibition,[11],Dose-dependent effect
same,inhibition,[12],Dose-dependent effect
same,inhibition,[13],Dose-dependent effect
same,Activity,[14],Active
same,Activity,[15],Dose-dependent effect
same,Activity,[16],Active
same,inhibition,[17],Active
same,inhibition,[18],Active
same,Activity,[19],26.7%
same,Activity,[20],20.4%
same,Activity,[21],2.59%
